GAA850 FXN act = increases GAA850 frataxin promoter reporter activity | HEK293 lucGAA850 FXN promoter luciferase reporter, 24 h; percent of 10 µM SAHA response | activation, % at 6 µM | hit rate 0.56% among 360,000 | AID 540364;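 active = activation above the average of all compounds screened plus 3 SD, cutoff fixed separately per campaign, cut at about 7.5% in these data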
Rce1 inhib = yeast Ras-converting enzyme inhibition. Q03530. yeast membranes, quenched prenylated peptide cleavage fluorescence. calls only. hit rate 0.27% among 290,000. AID 2563;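 active = fall in fluorescence gain of 50% or more versus controls, with final raw signal at or below 3038400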
Hep lipid drop = hepatic lipid droplet formation modulation. inhibition, % at 6.5 µM. AID 1656. hit rate 0.4% among 240,000. AML12 mouse hepatocytes, oleate lipid droplets, BODIPY imaging;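 active = lipid droplet intensity inhibited by at least 50%, with more than 500 cells counted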
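Test system: AML12 hepatocytes (mouse); reagent: oleate loading, 100 µM; dosing: one dose, 6.5 µM compound; incubation: overnight exposure; signal: fluorescence imaging, 20x objective, two fields per well; read-out basis: % inhibition of corrected integrated BODIPY droplet signal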
procasp7 counter = counter-screen for procaspase-3 activators: activators of human procaspase-7; P55210; recombinant procaspase-7, Ac-DEVD-pNA absorbance 405 nm; D23A/D198A/D206A triple mutant, cannot self-cleave; scale: DMSO 0, 5 µM enzyme 100; activation, % at 8.5 µM; hit rate 0.093% among 330,000;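 active = percent activation above the screen-wide mean plus 3 SD, cut at about 25% in these data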
Target sequence (P55210 whole entry D23A/D198A/D206A): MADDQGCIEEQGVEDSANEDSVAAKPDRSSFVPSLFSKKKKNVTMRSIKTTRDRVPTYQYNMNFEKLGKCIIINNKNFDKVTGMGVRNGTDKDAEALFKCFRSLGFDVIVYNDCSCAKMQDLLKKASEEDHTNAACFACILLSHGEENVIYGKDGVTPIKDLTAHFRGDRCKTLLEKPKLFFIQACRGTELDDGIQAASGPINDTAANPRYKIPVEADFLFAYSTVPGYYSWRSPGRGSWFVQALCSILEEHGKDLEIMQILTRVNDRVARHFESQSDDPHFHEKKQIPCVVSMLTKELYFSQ
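Material: Procaspase-7 triple mutant (PC-7 D3A) | Quantity: 2 µM procaspase-7 mutant as dispensed | Reagent: DEVD-pNA substrate | Times: 1 h preincubation, 2 h reaction | Technique: 405 nm absorbance of p-nitroaniline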
proCasp3 act = procaspase-3 (human) activation; P42574; recombinant procaspase-3 D3A, Ac-DEVD-pNA absorbance 405 nm; activation, % at 8.5 µM; hit rate 0.11% among 330,000;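 active = activation above the mean of all tested compounds plus 3 SD, cut at about 21% in these data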
Target sequence (P42574 whole entry D9A/D28A/D175A): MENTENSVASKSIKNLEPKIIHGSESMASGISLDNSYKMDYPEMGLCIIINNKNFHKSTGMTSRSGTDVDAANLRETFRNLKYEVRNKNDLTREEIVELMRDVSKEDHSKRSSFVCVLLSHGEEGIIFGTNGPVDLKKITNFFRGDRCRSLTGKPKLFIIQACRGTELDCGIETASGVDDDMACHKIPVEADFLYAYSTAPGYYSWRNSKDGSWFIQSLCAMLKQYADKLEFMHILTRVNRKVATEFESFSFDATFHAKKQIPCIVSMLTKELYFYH
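Evaluation: percent activation relative to control range; Material: Procaspase-3 D3A mutant, all three cleavage aspartates alanine; Compound: single dose, 8.5 µM nominal compound, 0.8% DMSO; Replication: one well per compound; Signal: absorbance at 405 nm, 0 and 120 min; Schedule: 1 h preincubation plus 2 h reaction at 25 °C.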
p-CIP stab down = compounds decreasing mouse p/CIP protein stability | Q05BA5 | decrease of EGFP signal, % at 10 µM | hit rate 0.01% among 290,000 | F442A p/CIP-EGFP cells, EGFP fluorescence, 16 h;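 active = EGFP signal decrease of at least 30% at 10 µM or well 3 SD below plate mean, unless failing retest; inactive = the rest, including hits failing retest or dose response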
Hep lipid conf = hepatic lipid droplet formation inhibition, confirmed. shares compounds with Hep lipid drop. AML12 mouse hepatocytes, BODIPY lipid droplet imaging; droplets induced with 100 µM oleic acid. inhibition, % at 5.2 µM. hit rate 65% among 870;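 active = inhibition of lipid droplet metric at least 50%, with more than 300 cells in each of four replicates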
AML12 tox img = AML12 hepatocyte cytotoxicity (counter-screen). shares compounds with Hep lipid drop. AML12 mouse hepatocytes, DAPI nuclear morphology cytotoxicity imaging; hits give high values; cells fed 100 µM oleate overnight. z-score at 5 µM. hit rate 3% among 870; in the data active = z-score above about 6.3;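 also: compound exposure lasted overnight at 37 °C before fixation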
AML12 tox conf = AML12 hepatocyte cytotoxicity, confirmed; shares compounds with Hep lipid drop; AML12 mouse hepatocyte viability, ATP luminescence; cells loaded with 100 µM oleic acid; cytotoxicity, % at 50 µM; 530 tested, under 10 active;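 active = cytotoxicity above 50% in each of four replicates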;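 also: compound exposure lasted overnight at 37 °C before the ATP read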
Large screens that a line does not name were inactive (follow-up assays come after a bar, where shown). Shown are actives, neighbours in structure and some others; about 1.2% of the full set was active somewhere.

CCc1cc(SC#N)cc(C)c1NC(=O)CCl	Hep lipid drop 68 | Hep lipid conf inactive | AML12 tox img inactive
C=C(C)Cn1c(N2CCC(Cc3ccccc3)CC2)nc2c1c(=O)[nH]c(=O)n2C	Hep lipid drop 64 | Hep lipid conf 107 | AML12 tox img inactive | AML12 tox conf inactive
CCOc1ccc(CCNC(=O)c2cc(-c3ccccc3)c(N3CCOCC3)s2)cc1OCC	Hep lipid drop 100 (no result: GAA850 FXN act) | Hep lipid conf 112 | AML12 tox img inactive | AML12 tox conf inactive
COC1=CC(C)C2CC3OC(=O)CC4C(C)=C(OC)C(=O)C(C2(C)C1=O)C34C (centres undefined)	none (no result: Rce1 inhib, Hep lipid drop, procasp7 counter, proCasp3 act, p-CIP stab down)
Cc1ccc(-c2c(C)nn3c(N4CCOCC4)cc(C)nc23)cc1	Hep lipid drop 71 (no result: procasp7 counter, proCasp3 act) | Hep lipid conf 108 | AML12 tox img inactive | AML12 tox conf inactive
COc1ccc(CCNc2nc(=S)[nH]c3cc(OC)c(OC)cc23)cc1OC	none
CCc1nc2c(OCC(=O)c3ccc(F)cc3)cccn2c1N(C)C(=O)c1cccs1	none (no result: Rce1 inhib, Hep lipid drop, procasp7 counter, proCasp3 act, p-CIP stab down)
CCCOc1ccc(/C=N/Nc2ccccc2[N+](=O)[O-])c(O)c1	Hep lipid drop 56 | Hep lipid conf inactive | AML12 tox img inactive
COC(=O)Cc1ccc(NC(=O)c2ccc(Br)o2)cc1	none
COC(=O)c1ccccc1NC(=O)c1cccc(NC(=O)c2ccc(Br)o2)c1C	Hep lipid drop 62 | Hep lipid conf 96 | AML12 tox img inactive | AML12 tox conf inactive
Oc1ccc(N=Nc2cccc(C(F)(F)F)c2)cc1C=Nc1ccc(N2CCOCC2)cc1	Hep lipid drop 58 | Hep lipid conf inactive | AML12 tox img inactive
Cc1ccc2cc(/C=N/NC(=O)[C@H]3C[C@@H]3c3ccccc3)c(Cl)nc2c1	Hep lipid drop 75 | Hep lipid conf inactive | AML12 tox img inactive | AML12 tox conf inactive
Cc1ccc(C2/C(=C(/O)c3cnn(-c4ccccc4)c3C)C(=O)C(=O)N2CCCN2CCOCC2)o1 (centres undefined)	Hep lipid drop 96 (no result: GAA850 FXN act) | Hep lipid conf inactive | AML12 tox img inactive
CCOC(=O)/C=C/C(=O)OCC(=O)Nc1ccc(OC)c(Cl)c1	none
O=C(Cn1nnc(-c2ccc([N+](=O)[O-])cc2)n1)NNC(=O)c1ccccc1	Hep lipid drop 59 | Hep lipid conf inactive | AML12 tox img inactive
CN(C)c1ccc(-c2ccnc3c2CC(C)(C(=O)NCc2ccco2)O3)cc1 (centres undefined)	none (no result: Rce1 inhib, Hep lipid drop, procasp7 counter, proCasp3 act, p-CIP stab down)
O=C(Nc1ccc(-c2csc(Nc3ccc(Cl)cc3)n2)cc1)c1cccc(C(F)(F)F)c1	Hep lipid drop 72 (no result: GAA850 FXN act) | Hep lipid conf 100 | AML12 tox img inactive | AML12 tox conf inactive
Cc1cc(NC(=O)c2cccc3ccccc23)cc(C)c1OCC(=O)N1CCOCC1	Hep lipid drop 61 | Hep lipid conf 88 | AML12 tox img inactive | AML12 tox conf inactive
CC1=C(/C=N/Nc2ccc([N+](=O)[O-])cc2[N+](=O)[O-])C(C)(C)CCC1	Hep lipid drop 72 | Hep lipid conf 115 | AML12 tox img inactive | AML12 tox conf inactive
O=C(C=Cc1ccccn1)c1ccccc1	none (no result: Rce1 inhib, Hep lipid drop, procasp7 counter, proCasp3 act, p-CIP stab down)
C=CCOc1ccc(-c2nc3c(c(=O)[nH]c(=O)n3Cc3ccccc3)n2CCCOC)cc1	Hep lipid drop 56 | Hep lipid conf 65 | AML12 tox img inactive | AML12 tox conf inactive
CC1=C(C(=O)OCc2ccccc2)C(c2cccc(F)c2)NC(=O)N1 (centres undefined)	none
CCOC(=O)C1=C(COC(=O)C(C)(C)Oc2ccc(Cl)cc2)NC(=O)NC1C (centres undefined)	none (no result: Rce1 inhib, Hep lipid drop, p-CIP stab down)
C/C(=C\c1cccc(Cl)c1Cl)C(=O)c1c(C)cc(C)[nH]c1=O	Hep lipid drop 52.2 | Hep lipid conf inactive | AML12 tox img inactive
C=C(C)C(=O)N1CC2(CC(c3cccc(NC(=O)/C=C\C=C/C)c3)=NO2)C[C@H]1C(N)=O (some centres undefined)	Hep lipid drop 54.0 | Hep lipid conf inactive | AML12 tox img inactive
O=C(NCc1cccc(Cl)c1)C1Cc2c(-c3ccccc3)ccnc2O1 (centres undefined)	none (no result: Rce1 inhib, Hep lipid drop, procasp7 counter, proCasp3 act, p-CIP stab down)
CSc1ccccc1NC(=O)CN(Cc1ccccc1)S(C)(=O)=O	none
COc1cc(NC(=O)CCc2nnc3ccc(N4CCOCC4)nn23)cc(OC)c1OC	none
CNS(=O)(=O)c1cccc(C(=O)OCC(=O)Nc2ccc3ccccc3c2)c1	none (no result: Rce1 inhib, Hep lipid drop, p-CIP stab down)
CC(Sc1nc(NCc2ccccc2)nc(N2CCOCC2)n1)C(=O)Nc1ccccc1 (centres undefined)	Hep lipid drop 59 | Hep lipid conf 99 | AML12 tox img inactive | AML12 tox conf inactive
COC(=O)c1c(NC(=O)C2CC(=O)NN2Cc2ccccc2)sc(C)c1C (centres undefined)	none (no result: Hep lipid drop)
COc1ccc(OCC(=O)Nc2ccc(NC(=O)c3cccs3)c(OC)c2)cc1	none
COc1ccccc1Nc1ccc(NC(=O)c2cccc([N+](=O)[O-])c2C)cc1	Hep lipid drop 97 | Hep lipid conf 99 | AML12 tox img inactive | AML12 tox conf inactive
Cc1ccc(NC(=O)Cc2ccc3c(c2)CCCC3)cc1C	Hep lipid drop 53.0 | Hep lipid conf 64.3 | AML12 tox img inactive | AML12 tox conf inactive
c1cc[n+](CCC[n+]2ccccc2)cc1	Hep lipid drop 56 | Hep lipid conf inactive | AML12 tox img inactive
COc1ccccc1NS(=O)(=O)c1ccc(NC(C)=O)cc1	none
Cc1ccc2cc(C#N)c(NCCNC(=S)NCCCN(C)C)nc2c1C	none
CCNC(=O)C1(C)CCN(C(=O)c2ccccc2C(F)(F)F)C1 (centres undefined)	none (no result: Rce1 inhib, Hep lipid drop, procasp7 counter, proCasp3 act, p-CIP stab down)
COC(=O)/C(=C/c1ccc2c(c1)c1ccccc1n2C)NC(=O)c1ccccc1	Hep lipid drop 83 | Hep lipid conf 80 | AML12 tox img inactive | AML12 tox conf inactive
O=c1cc(-c2ccc(O)cc2)oc2c1ccc1ccccc12	none (no result: Rce1 inhib, Hep lipid drop, p-CIP stab down)
CC(C)OC(=O)CSc1nc2cc3c(cc2cc1C#N)OCO3	none
Cc1cccc(Oc2ccc(Cl)cc2N)c1	Hep lipid drop 58 | Hep lipid conf inactive | AML12 tox img inactive
